From ChEMBL document CHEMBL4118197, “The discovery and preclinical evaluation of BMS-707035, a potent HIV-1 integrase strand transfer inhibitor” (Bioorg Med Chem Lett, 2018)
pIC50: −log10 of the molar value.

Legend:
[1] = target: Human immunodeficiency virus type 1 integrase (Human immunodeficiency virus 1, UniProt Q7ZJM1); experiment: Inhibition of HIV1 integrase strand transfer activity
[2] = Clearance in Sprague-Dawley rat at 1 mg/kg, iv after 4 hrs; assay type: ADME, organism-based; conditions: in vivo
In short: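 Male Sprague-Dawley rats given 1 mpk IV in PEG400/ethanol (90:10); blood sampled at 5 and 30 min and 1, 2 and 4 h post-dose; clearance from plasma profile.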

Human immunodeficiency virus type 1 integrase, sequence (Q7ZJM1 whole entry): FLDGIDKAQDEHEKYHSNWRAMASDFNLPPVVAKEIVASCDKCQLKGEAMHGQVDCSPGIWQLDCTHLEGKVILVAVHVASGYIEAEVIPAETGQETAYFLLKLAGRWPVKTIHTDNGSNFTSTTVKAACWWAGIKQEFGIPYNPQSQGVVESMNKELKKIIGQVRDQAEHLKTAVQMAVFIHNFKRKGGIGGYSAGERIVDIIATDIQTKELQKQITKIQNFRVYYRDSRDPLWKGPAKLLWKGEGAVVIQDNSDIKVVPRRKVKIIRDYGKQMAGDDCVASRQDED

SMILES | pIC50 [1] | clearance [2]
CC1(C)OCCn2c1nc(C(=O)NCc1ccc(F)cc1Cl)c(O)c2=O | 8.00 | –
CC1(C)OCCn2c1nc(C(=O)NCc1ccc(F)cc1S(C)(=O)=O)c(O)c2=O | 8.22 | 6.9 mL/min/kg
